Results from ChEMBL document CHEMBL5252510, “A Novel Potent Oral Series of VEGFR2 Inhibitors Abrogate Tumor Growth by Inhibiting Angiogenesis” (J Med Chem, 2016).
Blank lines part the entries; values can stand above or below the compound they belong to. The source made the active and inactive calls. The rule behind the calls is not given here.

Tests used:
[1] = biological target: RAF proto-oncogene serine/threonine-protein kinase (Homo sapiens) (UniProt P04049); experiment: Inhibition of human recombinant GST-fused cRAF expressed in baculovirus expression system using poly-Glu-Tyr (4:1) as substrate measured after 10 mins in presence of gamma-[33P]-ATP by scintillation counting analysis
Sequence of RAF proto-oncogene serine/threonine-protein kinase (Homo sapiens) (P04049 whole entry, the tested form may be a part): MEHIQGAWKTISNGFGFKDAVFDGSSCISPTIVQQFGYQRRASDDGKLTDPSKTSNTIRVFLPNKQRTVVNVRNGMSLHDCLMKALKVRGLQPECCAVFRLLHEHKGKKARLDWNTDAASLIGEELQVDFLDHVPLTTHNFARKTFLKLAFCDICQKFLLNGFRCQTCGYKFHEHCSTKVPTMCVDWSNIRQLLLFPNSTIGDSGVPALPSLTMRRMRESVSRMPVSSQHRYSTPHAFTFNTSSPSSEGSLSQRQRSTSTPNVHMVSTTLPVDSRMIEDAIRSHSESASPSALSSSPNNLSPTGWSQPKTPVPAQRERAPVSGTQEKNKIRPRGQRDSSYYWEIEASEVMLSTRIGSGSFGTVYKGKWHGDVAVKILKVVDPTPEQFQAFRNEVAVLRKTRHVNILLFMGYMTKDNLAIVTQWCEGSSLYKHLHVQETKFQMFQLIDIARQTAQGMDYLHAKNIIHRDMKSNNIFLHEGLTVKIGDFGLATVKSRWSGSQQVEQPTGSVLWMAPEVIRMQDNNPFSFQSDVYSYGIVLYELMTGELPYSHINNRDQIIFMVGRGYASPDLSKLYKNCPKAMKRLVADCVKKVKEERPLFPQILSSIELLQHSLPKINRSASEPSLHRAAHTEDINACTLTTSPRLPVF
How it was run: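 GST-fused kinase domains were expressed in baculovirus and purified on glutathione-Sepharose. 10 min at ambient temperature, stopped with EDTA. Filter binding and scintillation counting. IC50 by linear regression of percent inhibition.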

[2] = Tmax in OFA rat at 25 mg/kg, po measured upto 24 hrs by HPLC/UV analysis; assay type: ADME, organism-based; conditions: in vivo
How it was run: (§1)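 Female OFA rats, femoral artery/vein catheterized and recovered 96 h. Oral gavage of a micronized suspension in 0.5 % carboxymethyl cellulose at 25 or 3 mg/kg. Bioavailability taken against femoral-vein iv dosing. Plasma sampled 5 min–24 h (9 time points).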

[3] = Dose normalized AUC(0 to infinity) in OFA rat at 25 mg/kg, po measured upto 24 hrs by HPLC/UV analysis; assay type: ADME, organism-based; conditions: in vivo; how it was run: as §1
[4] = Clearance in OFA rat at 2.5 mg/kg, iv measured upto 24 hrs by HPLC/UV analysis; assay type: ADME, organism-based; conditions: in vivo
How it was run: (§2)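 Catheters were placed in the femoral artery and vein of female OFA rats, followed by 96 h recovery. IV doses went into the femoral vein: 2.5 mg/kg in ethanol/dimethylisosorbide/PEG400/5 % glucose (10/15/35/40), or 1 mg/kg in NMP/PEG200 (30:70). Plasma samples at 5, 15, 30 min and 1, 2, 4, 6, 8, 24 h. Parameters reported over 24 h. n=2–4.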

[5] = Dose normalized Cmax in OFA rat at 25 mg/kg, po measured upto 24 hrs by HPLC/UV analysis; assay type: ADME, organism-based; conditions: in vivo; how it was run: as §1
[6] = tested on: B16-BL6; experiment: Antitumor activity against mouse B16-BL6 cells implanted in C57BL/6jNpa mouse assessed as primary tumor growth inhibition at 3 mg/kg, po qd administered every 2 days started on day 7 post implantation measured after 21 days; assay type: functional, organism-based; conditions: time 7-21 day
How it was run: (§3)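 Female C57BL/6JNpa mice, 50000 B16/BL6 cells intradermally in both ear pinnae; primary tumor area (mm²) imaged days 7, 14, 21; randomized day 7 into groups of 5-6, oral dosing in PEG200 or PEG300 vehicle daily (or every 2 days) for 14 days; day 21 cervical lymph nodes weighed, metastasis lysates assayed for TIE-2 by ELISA; T/C ratios.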

[7] = species on record: Mus musculus; experiment: Antiangiogenic activity in C57BL/6jNpa mouse harbouring mouse B16-BL6 cells assessed as reduction in K-trans level by measuring T/C ratio measured after 3 days by DCE-MRI assay; assay type: functional; conditions: time 3 day
How it was run: (§4)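 C57BL/6JNpa mice bearing B16/BL6 cervical lymph-node metastases, at least 8 per group, anaesthetized and given contrast agent; DCE-MRI Ktrans and iAUEC (permeability) and Vp (plasma volume) measured before and again after daily treatment; change per mouse recorded, mean ± SEM, one-way ANOVA with Holm-Sidak comparisons versus vehicle.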

[8] = Antitumor activity against rat BN472 cell implanted in Brown-Norway rat assessed as T/C ratio at 1 mg/kg, po administered once every 2 days measured upto 14 days; assay type: functional; conditions: time <= 14 day
How it was run: (§5)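 Female Brown-Norway rats (160-180 g) given 3 mm³ BN472 tumor fragments in mammary fat pads; at about 200 mm², randomized into groups of 7-8 and dosed orally with compound or PEG300 vehicle over 14 days; tumor growth followed, T/C computed; significance by 2-way RM-ANOVA.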

[9] = Antitumor activity against rat BN472 cell implanted in Brown-Norway rat assessed as T/C ratio at 3 mg/kg, po qd measured upto 14 days; assay type: functional; conditions: time <= 14 day; how it was run: as §5
[10] = tested on: B16-BL6; experiment: Antitumor activity against mouse B16-BL6 cells implanted in C57BL/6jNpa mouse assessed as metastatic tumor growth inhibition at 3 mg/kg, po qd administered once every 2 days started on day 7 post implantation measured after 21 days relative to control; assay type: functional, organism-based; conditions: time 7-21 day; how it was run: as §3
[11] = tested on: BN472 cell; experiment: Antitumor activity against rat BN472 cell implanted in Brown-Norway rat assessed as reduction in perfused blood vessels at 3 mg/kg, po qd measured upto 14 days by Hoechst staining based microscopic analysis; assay type: functional, organism-based; conditions: time <= 14.0 day
How it was run: (§6)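 BN472-bearing Brown-Norway rats dosed orally; Hoechst dye i.v. shortly before sacrifice to mark perfused vessels; tumors cryosectioned at 10 micron, blocked in 10 % goat serum/0.1 % Triton X-100, stained with rabbit anti-Ki67 (1:200) or anti-caspase 3 (1:10) and fluorescent secondary antibodies; fluorescence microscopy.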

[12] = species on record: Mus musculus; experiment: Antiangiogenic activity in C57BL/6jNpa mouse harbouring mouse B16-BL6 cells assessed as reduction in tumor plasma volume measured after 3 days by DCE-MRI assay relative to control; assay type: functional; set-up: scale not given: the % may be the effect or the level left; conditions: time 3 day; how it was run: as §4
[13] = tested on: B16-BL6; experiment: Antitumor activity against mouse B16-BL6 cells implanted in C57BL/6jNpa mouse assessed as primary tumor growth inhibition by measuring T/C ratio at 1 mg/kg, po qd administered every 2 days started on day 7 post implantation measured after 21 days; assay type: functional; conditions: time 7-21 day; how it was run: as §3
[14] = tested on: B16-BL6; experiment: Antitumor activity against mouse B16-BL6 cells implanted in C57BL/6jNpa mouse assessed as primary tumor growth inhibition by measuring T/C ratio at 3 mg/kg, po qd administered once every 2 days started on day 7 post implantation measured after 21 days; assay type: functional; conditions: time 7-21 day; how it was run: as §3
[15] = tested on: BN472 cell; experiment: Antitumor activity against rat BN472 cell implanted in Brown-Norway rat assessed as reduction in cell growth at 3 mg/kg, po qd measured upto 14 days by Ki67 staining based microscopic analysis; assay type: functional, organism-based; conditions: time <= 14.0 day; how it was run: as §6
[16] = species on record: Mus musculus; experiment: Antiangiogenic activity in C57BL/6jNpa mouse harbouring mouse B16-BL6 cells assessed as reduction in K-trans level measured after 3 days by DCE-MRI assay relative to control; assay type: functional; set-up: scale not given: the % may be the effect or the level left; conditions: time 3 day; how it was run: as §4
[17] = species on record: Mus musculus; experiment: Antiangiogenic activity in C57BL/6jNpa mouse harbouring mouse B16-BL6 cells assessed as reduction in iAUEC level by measuring T/C ratio measured after 3 days by DCE-MRI assay; assay type: functional; conditions: time 3 day; how it was run: as §4
[18] = Half life in OFA rat at 3 mg/kg, po measured upto 24 hrs by HPLC/UV analysis; assay type: ADME, organism-based; conditions: in vivo; how it was run: as §1
[19] = Dose normalized AUC(0 to infinity) in OFA rat at 3 mg/kg, po measured upto 24 hrs by HPLC/UV analysis; assay type: ADME, organism-based; conditions: in vivo; how it was run: as §1
[20] = Tmax in OFA rat at 3 mg/kg, po measured upto 24 hrs by HPLC/UV analysis; assay type: ADME, organism-based; conditions: in vivo; how it was run: as §1
[21] = Oral bioavailability in OFA rat at 3 mg/kg measured upto 24 hrs by HPLC/UV analysis; assay type: ADME, organism-based; conditions: in vivo; how it was run: as §1
[22] = Volume of distribution at steady state in OFA rat at 1 mg/kg, iv measured upto 24 hrs by HPLC/UV analysis; assay type: ADME, organism-based; conditions: in vivo, read-out: Vdss
How it was run: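 Female OFA rats with femoral artery and vein catheters, 96 h recovery. IV into femoral vein: 2.5 mg/kg in ethanol/dimethylisosorbide/PEG400/D5W (10/15/35/40) or 1 mg/kg in NMP/PEG200 (30:70). Plasma sampled at 5, 15, 30 min, 1, 2, 4, 6, 8, 24 h; drug measured by HPLC (UV or MS-MS stated); parameters dose normalized, n=2-4.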

[23] = Clearance in OFA rat at 1 mg/kg, iv measured upto 24 hrs by HPLC/UV analysis; assay type: ADME, organism-based; conditions: in vivo; how it was run: as §2

- inhibition [1]: Active
- Tmax [2]: 2 h
- AUC/dose [3]: 1.22 µmol·h/L
- clearance [4]: 11 mL/min/kg
- Cmax/dose [5]: 0.28 µmol/L
SMILES: Nc1nccc(Oc2ccc3c(C(=O)Nc4cccc(C(F)(F)F)c4)cccc3c2)n1

SMILES: Nc1nccc(Oc2ccc3c(C(=O)Nc4ccc(F)c(C(F)(F)F)c4)cccc3c2)n1
- Activity [6]: Active
- T/C [7]: 0.39
- T/C [8]: 0.176
- T/C [9]: 0.056
- Activity [10]: Active
- Activity [11]: Active
- Activity [12]: 65%
- T/C [13]: 0.6
- T/C [14]: 0.39
- Activity [15]: Active
- Activity [16]: 61%
- T/C [17]: 0.34

- half-life [18]: 246 min
- AUC/dose [19]: 13.2 µmol·h/L
- Tmax [20]: 2 h
- bioavailability [21]: 46%
- Vd [22]: 0.63 L/kg
- clearance [23]: 3 mL/min/kg
SMILES: O=C(Nc1cccc(C(F)(F)F)c1)c1cccc2cc(Oc3cc(CO)ncn3)ccc12 [BFH-772]
